Laboratory results taken from ChEMBL document CHEMBL1150425, “Parallel one-pot synthesis and structure-activity relationship study of symmetric formimidoester disulfides as a novel class of potent non-nucleoside HIV-1 reverse transcriptase inhibitors” (Bioorg Med Chem, 2008).

Key:
[1] = Cytotoxicity against human MT4 cells by MTT method; assay type: cell-based
Summary of the method: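 Mock-infected MT-4 cells, run in parallel with the antiviral test; CC50 = concentration reducing viability by 50%, read by MTT. Triplicate samples.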

[2] = tested on: Human immunodeficiency virus 1; experiment: Antiviral activity against HIV1 in MT4 cells assessed as reduction of virus induced cytopathogenicity by MTT method; assay type: functional, organism-based; settings: Human immunodeficiency virus 1, MT4
Summary of the method: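 MT-4 cells infected with wild-type HIV-1; EC50 = concentration giving 50% protection of cells from virus-induced cytopathogenicity, viability read by MTT. Triplicate samples.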

[3] = Selectivity index, ratio of CC50 for human MT4 cells to EC50 for HIV1 cells; assay type: toxicity, cell-based; settings: read-out: Ratio CC50/EC50
Summary of the method: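 Ratio of CC50 (mock-infected MT-4 viability, MTT) to EC50 (50% protection of MT-4 cells from HIV-1 cytopathogenicity, MTT), both taken from the same parallel cell-based run.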

[4] = tested on: Human immunodeficiency virus 1; experiment: Antiviral activity against HIV1 with reverse transcriptase K103R mutation; assay type: functional, organism-based
Summary of the method: (§1)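 MT-4 cells infected with the mutant HIV-1 strain; protection from virus-induced cytopathogenicity read by MTT. EC50 is the concentration (µM) giving 50% protection. Cytotoxicity was assayed in parallel on mock-infected MT-4 cells by MTT. Triplicate samples.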

[5] = tested on: Human immunodeficiency virus 1; experiment: Antiviral activity against HIV1 with reverse transcriptase Y181C mutation; assay type: functional, organism-based; summary of the method: as §1

| SMILES | CC50 [1] | EC50 [2] | selectivity ratio [3] | EC50 [4] | EC50 [5] |
| --- | --- | --- | --- | --- | --- |
| Cc1cc(Br)cc(C)c1/N=C(\OCCN1C(=O)c2ccccc2C1=O)SS/C(=N/c1c(C)cc(Br)cc1C)OCCN1C(=O)c2ccccc2C1=O | > 100 µM | > 100 µM |  |  |  |
| O=C1c2ccccc2C(=O)N1CCO/C(=N\c1cc(Cl)ccc1Cl)SS/C(=N/c1cc(Cl)ccc1Cl)OCCN1C(=O)c2ccccc2C1=O | > 100 µM | > 100 µM |  |  |  |
| O=C1c2ccccc2C(=O)N1CCO/C(=N\c1c(F)cc(F)cc1F)SS/C(=N/c1c(F)cc(F)cc1F)OCCN1C(=O)c2ccccc2C1=O | 39 µM | 1.2 µM | 33 |  |  |
| O=C1c2ccccc2C(=O)N1CCO/C(=N\c1cccc(Cl)c1Cl)SS/C(=N/c1cccc(Cl)c1Cl)OCCN1C(=O)c2ccccc2C1=O | 37 µM | 18 µM | 2.1 |  |  |
| O=C1c2ccccc2C(=O)N1CCO/C(=N\c1ccc(I)cc1)SS/C(=N/c1ccc(I)cc1)OCCN1C(=O)c2ccccc2C1=O | 48 µM | 0.03 µM | 1600 |  |  |
| Cc1ccccc1/N=C(\OCCN1C(=O)c2ccccc2C1=O)SS/C(=N/c1ccccc1C)OCCN1C(=O)c2ccccc2C1=O | 11 µM | > 11 µM | < 1 |  |  |
| O=C1c2ccccc2C(=O)N1CCO/C(=N\c1ccc(Cl)c([N+](=O)[O-])c1)SS/C(=N/c1ccc(Cl)c([N+](=O)[O-])c1)OCCN1C(=O)c2ccccc2C1=O | 18 µM | 0.07 µM | 257 |  |  |
| O=C1c2ccccc2C(=O)N1CCO/C(=N\c1cccc([N+](=O)[O-])c1)SS/C(=N/c1cccc([N+](=O)[O-])c1)OCCN1C(=O)c2ccccc2C1=O | > 100 µM | 0.7 µM | > 143 |  |  |
| O=C1c2ccccc2C(=O)N1CCO/C(=N\c1cc(F)cc(F)c1)SS/C(=N/c1cc(F)cc(F)c1)OCCN1C(=O)c2ccccc2C1=O | 37 µM | > 37 µM | < 1 |  |  |
| O=C1c2ccccc2C(=O)N1CCO/C(=N\c1ccc(F)cc1F)SS/C(=N/c1ccc(F)cc1F)OCCN1C(=O)c2ccccc2C1=O | 27 µM | 0.05 µM | 541 |  |  |
| O=C1c2ccccc2C(=O)N1CCO/C(=N\c1cccc(F)c1)SS/C(=N/c1cccc(F)c1)OCCN1C(=O)c2ccccc2C1=O | 38 µM | 5 µM | 7.6 |  |  |
| O=C1c2ccccc2C(=O)N1CCO/C(=N\c1cccc(Br)c1)SS/C(=N/c1cccc(Br)c1)OCCN1C(=O)c2ccccc2C1=O | 89 µM | 6 µM | 15 |  |  |
| O=C1Nc2ccc(Cl)cc2C(C#CC2CC2)(C(F)(F)F)O1 (single isomer, unassigned) [EFAVIRENZ] |  |  |  | 0.04 µM | 0.01 µM |
| O=C1c2ccccc2C(=O)N1CCO/C(=N\c1ccc(Cl)c(C(F)(F)F)c1)SS/C(=N/c1ccc(Cl)c(C(F)(F)F)c1)OCCN1C(=O)c2ccccc2C1=O | > 100 µM | 28 µM | > 3.6 |  |  |
| O=C1c2ccccc2C(=O)N1CCO/C(=N\c1cccc(Cl)c1)SS/C(=N/c1cccc(Cl)c1)OCCN1C(=O)c2ccccc2C1=O | 36 µM | 0.4 µM | 90 |  |  |
| O=C1c2ccccc2C(=O)N1CCO/C(=N\C1CC1)SS/C(=N/C1CC1)OCCN1C(=O)c2ccccc2C1=O | > 100 µM | > 100 µM |  |  |  |
| Cc1ccc(/N=C(\OCCN2C(=O)c3ccccc3C2=O)SS/C(=N/c2ccc(C)c(Cl)c2)OCCN2C(=O)c3ccccc3C2=O)cc1Cl | > 100 µM | 0.2 µM | > 500 |  |  |
| O=C1c2ccccc2C(=O)N1CCO/C(=N\c1cccc(C(F)(F)F)c1)SS/C(=N/c1cccc(C(F)(F)F)c1)OCCN1C(=O)c2ccccc2C1=O | 22 µM | 2.3 µM | 9.6 |  |  |
| COc1cccc(/N=C(\OCCN2C(=O)c3ccccc3C2=O)SS/C(=N/c2cccc(OC)c2)OCCN2C(=O)c3ccccc3C2=O)c1 | 80 µM | 1.3 µM | 61 |  |  |
| O=C1c2ccccc2C(=O)N1CCO/C(=N\c1ccc(C(F)(F)F)cc1)SS/C(=N/c1ccc(C(F)(F)F)cc1)OCCN1C(=O)c2ccccc2C1=O | > 100 µM | 0.1 µM | > 1000 |  |  |

| SMILES | CC50 [1] | EC50 [2] | selectivity ratio [3] | EC50 [4] | EC50 [5] |
| --- | --- | --- | --- | --- | --- |
| O=C1c2ccccc2C(=O)N1CCO/C(=N\c1cc(F)ccc1F)SS/C(=N/c1cc(F)ccc1F)OCCN1C(=O)c2ccccc2C1=O | 52 µM | 1.3 µM | 40 |  |  |
| Cc1ccc(/N=C(\OCCN2C(=O)c3ccccc3C2=O)SS/C(=N/c2ccc(C)cc2)OCCN2C(=O)c3ccccc3C2=O)cc1 | 21 µM | 0.04 µM | 525 |  |  |
| N#Cc1ccc(/N=C(\OCCN2C(=O)c3ccccc3C2=O)SS/C(=N/c2ccc(C#N)cc2)OCCN2C(=O)c3ccccc3C2=O)cc1 | > 100 µM | 0.1 µM | > 1000 |  |  |
| CC(=O)c1ccc(/N=C(\OCCN2C(=O)c3ccccc3C2=O)SS/C(=N/c2ccc(C(C)=O)cc2)OCCN2C(=O)c3ccccc3C2=O)cc1 | > 100 µM | 24 µM | > 4.2 |  |  |
| O=C1c2ccccc2C(=O)N1CCO/C(=N\c1ccc(F)cc1)SS/C(=N/c1ccc(F)cc1)OCCN1C(=O)c2ccccc2C1=O | 29 µM | 0.02 µM | 1450 |  |  |
| O=C1c2ccccc2C(=O)N1CCO/C(=N\c1ccccc1F)SS/C(=N/c1ccccc1F)OCCN1C(=O)c2ccccc2C1=O | 43 µM | 1.2 µM | 36 |  |  |
| c1ccc(CCO/C(=N\c2ccccc2)SS/C(=N/c2ccccc2)OCCc2ccccc2)cc1 | 70 µM | 11 µM | 6.4 |  |  |
| O=C1c2ccccc2C(=O)N1CCCO/C(=N\c1ccc(Br)cc1)SS/C(=N/c1ccc(Br)cc1)OCCCN1C(=O)c2ccccc2C1=O | > 100 µM | > 100 µM |  |  |  |
| COc1ccc(/N=C(\OCCN2C(=O)c3ccccc3C2=O)SS/C(=N/c2ccc(OC)cc2)OCCN2C(=O)c3ccccc3C2=O)cc1 | 90 µM | 0.06 µM | 1500 |  |  |
| O=C1c2ccccc2C(=O)N1CCO/C(=N\Cc1ccccc1)SS/C(=N/Cc1ccccc1)OCCN1C(=O)c2ccccc2C1=O | > 100 µM | 7 µM | > 14 |  |  |
| Cc1cc(C)cc(/N=C(\OCCN2C(=O)c3ccccc3C2=O)SS/C(=N/c2cc(C)cc(C)c2)OCCN2C(=O)c3ccccc3C2=O)c1 | > 100 µM | 3 µM | > 33 |  |  |
| O=C1c2ccccc2C(=O)N1CCO/C(=N\c1cc(Cl)cc(Cl)c1)SS/C(=N/c1cc(Cl)cc(Cl)c1)OCCN1C(=O)c2ccccc2C1=O | 42 µM | > 42 µM | < 1 |  |  |
| O=C1c2ccccc2C(=O)N1CCO/C(=N\c1cccc2ccccc12)SS/C(=N/c1cccc2ccccc12)OCCN1C(=O)c2ccccc2C1=O | > 100 µM | 8 µM | > 13 |  |  |
| O=C1c2ccccc2C(=O)N1CCO/C(=N\c1ccc(Cl)cc1Cl)SS/C(=N/c1ccc(Cl)cc1Cl)OCCN1C(=O)c2ccccc2C1=O | > 100 µM | 4 µM | > 25 |  |  |
| Cc1ccc2c(c1)C(=O)N(CCO/C(=N\c1ccc(Br)cc1)SS/C(=N/c1ccc(Br)cc1)OCCN1C(=O)c3ccc(C)cc3C1=O)C2=O | > 100 µM | 1.3 µM | > 77 |  |  |
| O=C1c2ccccc2C(=O)N1CCO/C(=N\c1ccccc1)SS/C(=N/c1ccccc1)OCCN1C(=O)c2ccccc2C1=O | 80 µM | 0.35 µM | 229 |  |  |
| O=C1c2ccccc2C(=O)N1CCO/C(=N\c1ccc(Cl)cc1)SS/C(=N/c1ccc(Cl)cc1)OCCN1C(=O)c2ccccc2C1=O | 88 µM | 0.02 µM | 5500 |  |  |
| O=C1c2ccccc2C(=O)N1CCO/C(=N\c1ccccc1Cl)SS/C(=N/c1ccccc1Cl)OCCN1C(=O)c2ccccc2C1=O | 9 µM | > 9 µM | < 1 |  |  |
| O=C1c2ccccc2C(=O)N1CCO/C(=N\c1ccc(Cl)c(Cl)c1)SS/C(=N/c1ccc(Cl)c(Cl)c1)OCCN1C(=O)c2ccccc2C1=O | > 100 µM | 7 µM | > 14 |  |  |
